Measured values reported in ChEMBL document CHEMBL5104108, “Concise synthesis and biological activity evaluation of novel pyrazinyl-aryl urea derivatives against several cancer cell lines, which can especially induce T24 apoptotic and necroptotic cell death” (RSC Med Chem, 2022).
Active and inactive are the calls of the source. No cut-off for these calls is given here.

Legend:
[1] = MRT (0 to 48 hrs) in Sprague-Dawley rat at 6 mg/kg, IG measured HPLC analysis; assay type: ADME, organism-based; details: in vivo, po
In short: (§1)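 Fasted (12 h) male-unspecified Sprague-Dawley rats (250 ± 20 g), n = 6 per group. Single intragastric dose of suspension (2 mg mL−1 in Tween 80/0.9% NaCl 1.5:5 v/v). Orbital blood drawn at 0.5–48 h and plasma assayed by reversed-phase C18 HPLC-UV. One-compartment fit, weight 1.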

[2] = test system: T-24; test: Induction of necroptosis in human T24 cells assessed as necrotic cells at 7.5 to 12.5 uM measured after 16 hrs by flow cytometry analysis; assay type: functional, cell-based; details: dose 7.5-12.5 µM
In short: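 T24 cells in 60 mm dishes treated at 37 °C for 16 h with or without Nec-1 (60 μM). Washed thrice in PBS, then stained with Annexin V-FITC/PI for 15 min at room temperature in the dark. Flow cytometry, ≥1 × 10^4 events. Necrotic fraction taken as Annexin−/PI+. Done in triplicate.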

[3] = Tmax in Sprague-Dawley rat at 12 mg/kg, IG measured HPLC analysis; assay type: ADME, organism-based; details: in vivo, po; in short: as §1
[4] = test system: T-24; test: Induction of apoptosis in human T24 cells assessed as increase in caspase-3 expression at 0 to 5 uM measured by Western blot analysis; assay type: functional, cell-based; details: dose 0-5 µM
In short: (§2)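 Apoptosis-related proteins measured by Western blot in T24 lysates: 40 μg protein per lane by SDS-PAGE, PVDF transfer, primary and peroxidase-linked secondary antibodies, ECL detection, densitometry of gray values with β-actin as loading control.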

[5] = test system: T-24; test: Up-regulation of MLKL expression in human T24 cells at 2.5 to 7.5 uM measured by ELISA assay; assay type: functional, cell-based; details: dose 2.5-7.5 µM
In short: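 T24 cells pretreated, collected, diluted in PBS, counted and stored overnight at −20 °C. After membrane disruption, lysates centrifuged at 5000 × g for 5 min (4 °C). RIPK1, RIPK3 and MLKL levels then measured with ELISA kits.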

[6] = test system: HepG2; test: Antiproliferative activity against human HepG2 cells measured after 48 hrs by MTT assay; assay type: functional, cell-based; details: HepG2, 48 h
In short: (§3)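 Cells seeded 5 × 10^3 per well, grown overnight at 37 °C, then exposed to compound at final 1–40 μM (1, 2.5, 5, 7.5, 10, 12.5, 15, 20, 30, 40 μM) for the stated period. MTT added, 4 h at 37 °C, formazan dissolved in DMSO, absorbance read. IC50 = concentration killing 50% of cells relative to untreated control; mean ± S.D. of four independent experiments.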

[7] = Tmax in Sprague-Dawley rat at 6 mg/kg, IG measured HPLC analysis; assay type: ADME, organism-based; details: in vivo, po; in short: as §1
[8] = Absorption rate constant in Sprague-Dawley rat at 6 mg/kg, IG measured HPLC analysis; assay type: ADME, organism-based; details: in vivo, po
[9] = test system: T-24; test: Down-regulation of RIPK1 expression in human T24 cells at 7.5 to 10 uM measured in presence of 60 uM Nec-1 after 16 hrs by Western blot analysis; assay type: functional, cell-based; details: dose 7.5-10 µM
In short: (§4)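 T24 cells co-incubated 16 h with or without Nec-1 (60 μM). Lysates quantified by BCA, 40 μg protein resolved by SDS-PAGE, transferred to PVDF, probed with primary and peroxidase-conjugated secondary antibodies, detected by ECL. Band gray values normalized to β-actin loading control.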

[10] = test system: T-24; test: Induction of apoptosis in human T24 cells assessed as increase in cleaved caspase-8 expression at 0 to 5 uM measured by Western blot analysis; assay type: functional, cell-based; details: dose 0-5 µM; in short: as §2
[11] = test system: T-24; test: Induction of intracellular reactive oxygen species production in human T24 cells assessed as ROS level at 5 uM measured after 16 hrs by flow cytometry analysis; assay type: functional, cell-based
In short: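 After 16 h treatment, floating and adherent T24 cells pooled and loaded with DCFH-DA (final 10 μM) for 30 min at 37 °C in the dark, washed, resuspended in PBS and analyzed by flow cytometry; fluorescence also quantified by luminescence spectrometry. ROS expressed relative to control; mean ± S.D. of three independent experiments.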

[12] = Clearance in Sprague-Dawley rat at 12 mg/kg, IG measured HPLC analysis; assay type: ADME, organism-based; details: in vivo, po
[13] = test system: MGC-803; test: Antiproliferative activity against human MGC-803 cells measured after 48 hrs by MTT assay; assay type: functional, cell-based; details: MGC-803, 48 h; in short: as §3
[14] = Half-life in Sprague-Dawley rat at 6 mg/kg, IG measured HPLC analysis; assay type: ADME, organism-based; details: in vivo, po
[15] = test system: T-24; test: Antiproliferative activity against human T24 cells measured after 48 hrs by MTT assay; assay type: functional, cell-based; details: T-24, 48 h; in short: as §3
[16] = test system: T-24; test: Induction of necroptosis in human T24 cells assessed as viable cells at 10 uM and measured by trypan blue exclusion assay; assay type: functional; details: read-out: Activity
In short: (§5)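 T24 cells (2 × 10^5/well) exposed for 16 h with or without Nec-1 (60 μM), then stained with trypan blue. Viable and dead cells counted. Result given as % viable cells relative to untreated control.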

[17] = AUMC in Sprague-Dawley rat at 12 mg/kg, IG measured HPLC analysis; assay type: ADME, organism-based; details: in vivo, po
[18] = test system: T-24; test: Up-regulation of RIPK1 expression in human T24 cells at 7.5 to 10 uM measured after 16 hrs by Western blot analysis; assay type: functional, cell-based; details: dose 7.5-10 µM
[19] = test system: T-24; test: Down-regulation of RIPK2 expression in human T24 cells at 7.5 to 10 uM measured in presence of 60 uM Nec-1 after 16 hrs by Western blot analysis; assay type: functional, cell-based; details: dose 7.5-10 µM; in short: as §4
[20] = test system: T-24; test: Induction of apoptosis in human T24 cells assessed as increase in caspase-8 expression at 0 to 5 uM measured by Western blot analysis; assay type: functional, cell-based; details: dose 0-5 µM; in short: as §2
[21] = test system: T-24; test: Antiproliferative activity against human T24 cells measured after 72 hrs by MTT assay; assay type: functional, cell-based; details: T-24, 72 h; in short: as §3
[22] = test system: T-24; test: Up-regulation of MLKL expression in human T24 cells at 7.5 to 10 uM measured after 16 hrs by Western blot analysis; assay type: functional, cell-based; details: dose 7.5-10 µM
[23] = AUC (0 to 48 hrs) in Sprague-Dawley rat at 12 mg/kg, IG measured HPLC analysis; assay type: ADME, organism-based; design: time < 48 hr, dose 12 mg/kg, route ig; details: in vivo, po
[24] = test system: T-24; test: Induction of intracellular reactive oxygen species production in human T24 cells at 5 to 10 uM measured in presence of 60 uM Nec-1 after 16 hrs by flow cytometry analysis; assay type: functional, cell-based; details: dose 5-10 µM
In short: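 After 5-23 treatment (16 h), floating and adherent T24 cells pooled and loaded with DCFH-DA (final 10 μM) for 30 min at 37 °C in the dark. Cells washed, resuspended in PBS and read by flow cytometry; quantified by luminescence spectrometry as % of control. Runs with zVAD (30 μM) or Nec-1 (60 μM). Three parallel samples.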

[25] = test system: T-24; test: Up-regulation of RIPK1 mRNA expression in human T24 cells at 7.5 to 12.5 uM measured by RT-PCR analysis; assay type: functional, cell-based; details: dose 7.5-12.5 µM
In short: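 Total T24 RNA extracted with TRIzol. RT-PCR normalized to GAPDH, relative expression by 2−ΔΔCt versus control. Incubation 16 h for RIPK1/RIPK3/MLKL. At least three independent experiments, each in triplicate.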

[26] = Absorption rate constant in Sprague-Dawley rat at 12 mg/kg, IG measured HPLC analysis; assay type: ADME, organism-based; details: in vivo, po
[27] = Half-life in Sprague-Dawley rat at 12 mg/kg, IG measured HPLC analysis; assay type: ADME, organism-based; details: in vivo, po
[28] = test system: T-24; test: Induction of necroptosis in human T24 cells assessed as viable cells at 7.5 uM and measured by trypan blue exclusion assay; assay type: functional; details: read-out: Activity; in short: as §5

O=C(Nc1ccc(C(F)(F)F)cc1)Nc1cccc(CNc2nccnc2Cl)c1
MRT last [1]: 9.17 h | Activity [2]: Active | Tmax [3]: 12.4 h | Activity [4]: Active | Activity [5]: Active | IC50 [6]: 5.05 µM | Tmax [7]: 12 h | Ka [8]: 0.098 h⁻¹ | Activity [9]: Active | Activity [10]: Active | Activity [11]: Active | CL/F [12]: 0.659 mL/min | IC50 [13]: 6.91 µM | half-life [14]: 6.56 h | IC50 [15]: 4.58 µM | viability at 10 µM [16]: 38% | AUMC [17]: 1494860 hr2.ng/ml | Activity [18]: Active | Activity [19]: Active | Activity [20]: Active | IC50 [21]: 3.55 µM | Activity [22]: Active | AUC(0-t) at 48 h [23]: 75800 ng·h/mL | Activity [24]: Active | Activity [25]: Active | Ka [26]: 0.107 h⁻¹ | half-life [27]: 7.17 h | viability at 7.5 µM [28]: 51%
